Measurements from different studies.
Protocols differ between the studies behind these lines.
Cell line: NCI-H460
Read-out: cell growth or viability

SMILES | technique | time | endpoint | value
N.N.[Cl][Pt][Cl] |  |  | IC50 | 19 µM
N.N.[Cl][Pt][Cl] |  | 24 h | IC50 | 50.5 µM
C=C(C)[C@@H]1CC[C@]2(CO)CC[C@]3(C)[C@H](CC[C@@H]4[C@@]5(C)CC[C@H](O)C(C)(C)[C@@H]5CC[C@]43C)[C@@H]12 |  | 48 h | IC50 | 11.5 µM
Cc1cccc(-n2ncc(Cl)c(Cl)c2=O)c1 | resazurin | 96 h | IC50 | 1.5 µM
CN1C[C@H](C(=O)N[C@]2(C)O[C@@]3(O)[C@@H]4CCCN4C(=O)[C@H](Cc4ccccc4)N3C2=O)C=C2c3cccc4[nH]cc(c34)C[C@H]21 | MTT | 72 h | EC50 | ~25 µM
C1COCCN1.COc1ccc(/C=C\c2cc(I)c(OC)c(I)c2)cc1OP(=O)(O)O | SRB | 48 h | GI50 | 0.033 µg/mL
N.N.[Cl][Pt][Cl] | MTT | 72 h | IC50 | 3 µM
COc1cc([C@@H]2c3cc4c(cc3[C@H](O)[C@H]3COC(=O)[C@H]23)OCO4)cc(OC)c1OC | MTT | 72 h | EC50 | 0.0002 µM
